Here are results for 8 compounds from ChEMBL document CHEMBL2407084, “Novel imino sugar α-glucosidase inhibitors as antiviral compounds” (Bioorg Med Chem, 2013).

The subject of data set [1] is MDBK. The experiment in a line: Inhibition of BVDV endoplasmic reticulum alpha-glucosidase 1 infected in MDBK cells assessed as increase in E2 protein glucosylation at 100 uM after 24 hrs by Western blotting analysis. The conditions noted are these: Bovine viral diarrhea virus 1. The format is cell-based. (In general: A western blot detects proteins with antibodies after separation by electrophoresis.)

Data set [2] can be described thus: Cytotoxicity against MDBK cells after 72 hrs by MTS assay. The format is cell-based, Bos taurus. The conditions noted are these: cattle. An outline of the steps: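 MDBK cells (5 10^3/well) were plated for 24 h, then given fresh medium with a range of imino sugar concentrations for 72 h. MTS–phenazine methosulfate (20:1) was added for 1 h and absorbance read at 490 nm. Triplicates. CC50 is the concentration giving A490 at 50% of untreated controls.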
For orientation: Tetrazolium assays rely on reduction of a dye to a coloured formazan, in cell work by metabolically active cells.

The test system of data set [3] is MDBK. The experiment in a line: Inhibition of BVDV endoplasmic reticulum alpha-glucosidase 2 infected in MDBK cells assessed as increase in E2 protein glucosylation at 100 uM after 24 hrs by Western blotting analysis. The data set is classed as cell-based. The conditions noted are these: Bovine viral diarrhea virus 1.
Data set [4] deals with MDBK. Kind of data set: Inhibition of endoplasmic reticulum alpha-glucosidase 2 in MDBK cells assessed as accumulation of monoglucosylated Man5GlcNAc1 after 24 hrs by NP-HPLC analysis relative to Man4GlcNAc1 level. The format is cell-based. The following applies: Bos taurus. The method, boiled down:
(§1)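 Uninfected MDBK cells (1 10^6/well) were grown with a range of imino sugar concentrations for 24 h at 37 °C. Free oligosaccharides were extracted, labelled with 2-anthranilic acid, and purified on amide and ConA-Sepharose columns. They were separated by NP-HPLC. Peak areas of tri-glucosylated (glucosidase I) or mono-glucosylated (glucosidase II) Man5GlcNAc1 were expressed relative to Man4GlcNAc1. Mean and SD.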

The subject of data set [5] is MDBK. The experiment in a line: Inhibition of endoplasmic reticulum alpha-glucosidase 1 in MDBK cells assessed as accumulation of triglucosylated Man5GlcNAc1 after 24 hrs by NP-HPLC analysis. The format is cell-based. The following applies: Bos taurus. An outline of the steps:
as §1

For data set [6], the system named is MDBK. The experiment in a line: Inhibition of endoplasmic reticulum alpha-glucosidase 2 in MDBK cells assessed as accumulation of monoglucosylated Man5GlcNAc1 after 24 hrs by NP-HPLC analysis. The format is cell-based. The following applies: Bos taurus. The method, boiled down: as §1
In data set [7] the test system is Bovine viral diarrhea virus 1. Kind of data set: Antiviral activity against Bovine viral diarrhea virus infected in MDBK cells assessed as reduction in viral RNA level at 10 uM after 24 hrs by RT-PCR analysis. The data set is classed as functional, organism-based. An outline of the steps: (§2)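 MDBK cells (1.75 10^6/well) infected with BVDV at MOI 1, then incubated with imino sugar for 24 h. Medium was clarified by centrifugation and viral RNA purified, then DNase-treated. SYBR green real-time RT-PCR used primers amplifying a 334-bp NS2 segment, 35 cycles. Copies were calibrated against a standard curve of serially diluted BVDV stock.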

Data set [8] deals with MDBK. The experiment in a line: Inhibition of endoplasmic reticulum alpha-glucosidase 1 in MDBK cells assessed as accumulation of triglucosylated Man5GlcNAc1 after 24 hrs by NP-HPLC analysis relative to Man4GlcNAc1 level. The format is cell-based. The conditions noted are these: Bos taurus. The method, boiled down:
as §1

For data set [9], the system named is Bovine viral diarrhea virus 1. The experiment in a line: Antiviral activity against Bovine viral diarrhea virus infected in MDBK cells assessed as reduction in viral infectivity at 10 uM treated for 24 hrs followed by compound washout followed by serially diluted compound treatment measured after 24 hrs by fluorescence microscopic analysis. The format is functional, organism-based. The method, boiled down: (§3)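 Supernatant from BVDV-infected MDBK cells (MOI 1, 24 h with compound) was clarified, and fivefold serial dilutions infected naive MDBK cells for 24 h. Cells were fixed in 4% paraformaldehyde, blocked in milk, permeabilised with Triton X-100, and probed with MAb103/105 against NS2/3 then FITC anti-mouse. DAPI counterstain. Foci counted by fluorescence microscopy to give FFU/ml relative to untreated control; three experiments, mean and SD.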

Data set [10] deals with Bovine viral diarrhea virus 1. Kind of data set: Antiviral activity against Bovine viral diarrhea virus infected in MDBK cells assessed as reduction in viral infectivity at 50 uM treated for 24 hrs followed by compound washout followed by serially diluted compound treatment measured after 24 hrs by fluorescence microscopic analysis. The data set is classed as functional, organism-based. An outline of the steps: as §3

Data set [11] deals with Bovine viral diarrhea virus 1. Kind of data set: Antiviral activity against Bovine viral diarrhea virus infected in MDBK cells assessed as reduction in viral RNA level at 50 uM after 24 hrs by RT-PCR analysis. The format is functional, organism-based. The method, boiled down:
as §2

Calls of active or inactive are those of the source. The rule behind the calls is not given here.

In the case of `OC[C@@H]1[C@@H](O)[C@H](O)[C@@H](O)CN1CCCCCCCCCCn1cc(COCC23CC4CC(CC(C4)C2)C3)nn1`, the “glucosidase I inhibition (active/not active)” value with MDBK [1] was “inactive”. The midpoint of cytotoxicity in [2], the CC50 at 72 h, lay at 29.2 µM. In addition, the “activity call (active / not active)” value in the data set on MDBK [3] is “inactive”. Moreover, the fold change (FC) worked out at 5.8 in the data set with MDBK [4] and 0.26 with MDBK [8]. Also, the INH with MDBK [5] is 10 µM. In the data set on MDBK [6], the Concentration giving inhibition was 5 µM. The outcome in data set [7] and in data set [9] was Active.
Compound `OC[C@@H]1[C@@H](O)[C@H](O)[C@@H](O)CN1CCc1cn(CC23CC4CC(CC(C4)C2)C3)nn1` had a CC50 at 72 h in data set [2] of more than 250 µM. Besides, the fold change (FC) in the data set on MDBK [4] was 5.1; in the data set on MDBK [8], 0.82. The INH in the data set with MDBK [5] worked out at 100 µM. The Concentration giving inhibition in the data set with MDBK [6] came to 100 µM. For the same compound, the outcome in data set [10] and in [11] was Active. The outcome in [7] was inactive.
With `OC[C@@H]1[C@H](O)[C@H](O)[C@@H](O)CN1CCCCn1cc(COCC23CC4CC(CC(C4)C2)C3)nn1`, the “glucosidase I inhibition (active/not active)” value in the data set with MDBK [1] is “inactive”. Besides, in data set [2], the CC50 at 72 h was more than 250 µM. Further, the “activity call (active / not active)” value in the data set on MDBK [3] is “inactive”. The inhibition entry in the data set on MDBK [5] and with MDBK [6] was “inactive” throughout. For the same compound, the outcome in data set [10] and in [9] was Active.
Consider `OC[C@@H]1[C@@H](O)[C@H](O)[C@@H](O)CN1CCCCn1cc(COCC23CC4CC(CC(C4)C2)C3)nn1`, for which the “glucosidase I inhibition (active/not active)” value with MDBK [1] was “inactive”. In data set [2], the CC50 at 72 h was more than 250 µM. For the same compound, the “activity call (active / not active)” value in the data set on MDBK [3] is “inactive”. Besides, the fold change (FC) in the data set on MDBK [4] was 6; in the data set on MDBK [8], 1.52. Also, in the data set with MDBK [5], the INH stood at 100 µM. Further, the Concentration giving inhibition in the data set on MDBK [6] is 100 µM. In addition, the result in data set [7] and in data set [9] was Active.
As to `OC[C@@H]1[C@@H](O)[C@H](O)[C@@H](O)CN1CCCCCCCCn1cc(COCC23CC4CC(CC(C4)C2)C3)nn1`, the CC50 at 72 h in [2] is 51.7 µM. The fold change (FC) in the data set on MDBK [4] was determined as 5.4; in the data set on MDBK [8], 2. In addition, the INH with MDBK [5] was found to be 25 µM. Also, the Concentration giving inhibition in the data set with MDBK [6] came out at 10 µM. Also, the outcome in data set [7] and in data set [9] was Active.
In the case of `OC[C@@H]1[C@@H](O)[C@H](O)[C@@H](O)CN1CCCCCCn1cc(COCC23CC4CC(CC(C4)C2)C3)nn1`, the “glucosidase I inhibition (active/not active)” value with MDBK [1] is “Active”. This compound yielded a CC50 at 72 h in data set [2] of 205 µM. In addition, the “activity call (active / not active)” value in the data set on MDBK [3] is “Active”. The fold change (FC) came out at 8.3 in the data set with MDBK [4] and 11.4 in the data set with MDBK [8]. In addition, the INH in the data set with MDBK [5] was found to be 100 µM. Moreover, in the data set on MDBK [6], the Concentration giving inhibition turned out to be 10 µM. For the same compound, in data set [9], the result was Active.
`OC[C@@H]1[C@@H](O)[C@H](O)[C@@H](O)CN1Cc1cn(CC23CC4CC(CC(C4)C2)C3)nn1`: the CC50 at 72 h in [2] was more than 250 µM. The fold change (FC) in the data set on MDBK [4] was found to be 3; in the data set on MDBK [8] it was 0.54. The INH in the data set with MDBK [5] amounted to 100 µM. Moreover, the Concentration giving inhibition in the data set on MDBK [6] worked out at 100 µM. In data set [10], the outcome was Active. Moreover, the result in [7] was inactive.
Compound `OC[C@@H]1[C@@H](O)[C@H](O)[C@@H](O)CN1CCCCc1cn(CC23CC4CC(CC(C4)C2)C3)nn1` yielded a CC50 at 72 h in data set [2] of more than 250 µM. The fold change (FC) in the data set with MDBK [4] was found to be 5.2; with MDBK [8], 1.44. Besides, in the data set on MDBK [5], the INH is 100 µM. Also, the Concentration giving inhibition in the data set on MDBK [6] is 50 µM. Also, the outcome in data set [10] and in data set [11] was Active. Moreover, the result in [7] was inactive.

Broadly, the CC50 is the concentration that lowers cell viability or growth by half. A high value points to lower toxicity to the cells.
